In ChEMBL document CHEMBL3244205, “beta-D-Arabinofuran[1',2':4,5]oxazolo-1,3,5-triazine-5-N-methyl-4,6-dione and analogues, unusually specific immunosuppressive agents” (J Med Chem, 1978):
Calls of active or inactive are those of the source. The calls are words filed in the database; no cut-off is given here.

How the values were obtained:
[1] = Immunosuppressive activity in H-2d alloantigen-sensitized C57B1/6 (H-2b) mouse spleen effector T cells assessed as inhibition of effector T cell-induced DBA/2 (H-2d) mouse [51Cr]-labeled P815 cell lysis by measuring lysed cells at 1 ug/mL after 4 hrs by [51Cr] release assay relative to control; assay type: functional
Summary of the method: (§1)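 C57B1/6 (H-2^b) mice sensitized ip with 30–50 × 10^6 P815 mastocytoma cells (DBA/2-passaged). Spleens pooled from 5–7 mice taken 10 days later. Effectors mixed 50:1 with 51Cr-labeled P815 targets in RPMI 1640/Hepes with 10% heat-inactivated calf serum plus compound. Incubated 4 h at 37 °C in 83% N2/10% CO2/7% O2. Supernatant 51Cr counted, run in quadruplicate. % specific lysis computed from spontaneous and water-lysis controls, then expressed as % of untreated control.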

[2] = Immunosuppressive activity in C57B1/6 mouse spleen effector T cells assessed as recovery of number of T cell required to give 50% lysis of 25 X 10^3 DBA/2 mouse [51Cr]-labeled P815 cells treated on day 4 of 5 days culture system measured after day 5 by [51Cr] release assay in presence of B6D2(F1) mouse spleen cells relative to control; assay type: functional
Summary of the method: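 Alloantigen coculture was the same: C57B1/6 spleen cells plus B6D2F1 stimulator cells, 5 days at 37 °C. Here compound was added on day 4 rather than at culture start. On day 5, cells were pooled and assayed against 51Cr-P815 targets for 3 h. Lytic units (cells giving 50% lysis of 25 × 10^3 targets) recovered per culture were expressed as percent of control.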

[3] = Immunosuppressive activity in C57B1/6 mouse spleen effector T cells assessed as inhibition of effector T cell-induced DBA/2 mouse [51Cr]-labeled P815 cell lysis at 100 ug/mL after 5 days by [51Cr] release assay in presence of B6D2(F1) mouse spleen cells relative to control; assay type: functional; conditions: C57B1/6, P815, Spleen, 120 h
Summary of the method: (§2)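 Normal C57B1/6 spleen cells (10 × 10^6) cocultured 5 days at 37 °C (83% N2/10% CO2/7% O2) with 0.5 × 10^6 B6D2F1 spleen cells as antigen and compound at 100 μg/mL. Medium was RPMI 1640 with 20% fetal calf serum and gentamycin, using at least 12 cultures per concentration. Pooled cells were then mixed with 51Cr-P815 targets at various ratios (≥3 replicates/ratio) for 3 h at 37 °C. Lysis was plotted against ratio; lytic unit = cells giving 50% lysis of 25 × 10^3 targets.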

[4] = Immunosuppressive activity in H-2d alloantigen-sensitized C57B1/6 (H-2b) mouse spleen effector T cells assessed as inhibition of effector T cell-induced DBA/2 (H-2d) mouse [51Cr]-labeled P815 cell lysis by measuring lysed cells at 100 ug/mL after 4 hrs by [51Cr] release assay relative to control; assay type: functional; summary of the method: as §1
Human alphaherpesvirus 1 [5] = assay: Antiviral activity against Herpes simplex virus type 1 infected in rabbit kidney monolayer cells assessed as reduction in viral titer; assay type: functional, organism-based
[6] = Immunosuppressive activity in H-2d alloantigen-sensitized C57B1/6 (H-2b) mouse spleen effector T cells assessed as inhibition of effector T cell-induced DBA/2 (H-2d) mouse [51Cr]-labeled P815 cell lysis by measuring lysed cells at 10 ug/mL after 4 hrs by [51Cr] release assay relative to control; assay type: functional; summary of the method: as §1
[7] = Immunosuppressive activity in C57B1/6 mouse spleen effector T cells assessed as effect on number of IgM-anti sheep erythrocyte antibody plaque forming cells per culture at 1 ug/culture after 5 days in presence of sheep erythrocytes (reference value: 6440 +/- 2255 PFC/culture); assay type: functional
[8] = Cytotoxicity against C57B1/6 mouse spleen effector T cells assessed as decrease in cell number at 100 ug/mL after 5 days relative to control; assay type: cell-based; conditions: 120 h
[9] = Cytotoxicity against C57B1/6 (H-2b) mouse spleen effector T cells assessed as decrease in cell number at 1 to 100 ug/mL after 4 hrs relative to control; assay type: cell-based
[10] = Immunosuppressive activity in C57B1/6 mouse spleen effector T cells assessed as effect on number of IgM-anti sheep erythrocyte antibody plaque forming cells per culture at 10 ug/culture after 5 days in presence of sheep erythrocytes (reference value: 6440 +/- 2255 PFC/culture); assay type: functional
[11] = Immunosuppressive activity in C57B1/6 mouse spleen effector T cells assessed as effect on number of IgM-anti sheep erythrocyte antibody plaque forming cells per culture at 100 ug/culture after 5 days in presence of sheep erythrocytes (reference value: 6440 +/- 2255 PFC/culture); assay type: functional
[12] = Immunosuppressive activity in C57B1/6 mouse spleen effector T cells assessed as ratio of effector T cell to DBA/2 mouse [51Cr]-labeled P815 cell giving 50% specific lysis at 100 ug/mL after 5 days by [51Cr] release assay in presence of B6D2(F1) mouse spleen cells (reference value: 6 no unit); assay type: functional; summary of the method: as §2
Human alphaherpesvirus 1 [13] = assay: Antiviral activity against Herpes simplex virus type 1 infected in mouse assessed as mean survival time at 150 mg/kg, sc tid administered for 4 days (reference value: 8.3 days); assay type: functional; conditions: route subcutaneous
Summary of the method: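 HSV-1-infected mice dosed subcutaneously three times daily on days 0–4. Vehicle-dosed infected mice served as controls. Read-out was mean survival time in days.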

Human alphaherpesvirus 1 [14] = assay: Antiviral activity against Herpes simplex virus type 1 infected in rabbit kidney monolayer cells assessed as reduction in viral titer at 25 ug/mL relative to control; assay type: functional
Human alphaherpesvirus 1 [15] = assay: Antiviral activity against Herpes simplex virus type 1 infected in mouse assessed as mean survival time at 200 mg/kg, sc tid administered for 4 days (reference value: 8.3 days); assay type: functional; conditions: route subcutaneous

Row | Compound | Specific lysis as % of untreated control [1] | Activity [2] | inhibition at 100 µg/mL [3] | Specific lysis, % of untreated control [4] | Activity (Human alphaherpesvirus 1 [5]) | Specific lysis, % of untreated control [6] | PFC [7] | Activity [8] | Activity [9] | PFC [10] | PFC [11] | Ratio [12] | MST (Human alphaherpesvirus 1 [13]) | fold change (FC) (Human alphaherpesvirus 1 [14]) | MST (Human alphaherpesvirus 1 [15])
1 | Cn1c(=O)[nH]c(=O)n([C@@H]2O[C@H](CO)[C@@H](O)[C@@H]2O)c1=O | 94% | 90% | 84% | 93% | inactive | 98% | 6240 | Non-toxic | Non-toxic | 5520 | 6293 |  |  |  | 
2 | CC(=O)OC[C@H]1O[C@@H]2[C@@H](Oc3nc(=O)n(C)c(=O)n32)[C@@H]1OC(C)=O | 95% | 90% |  | 93% | Active | 103% | 5240 |  |  | 5933 | 8720 | 8.5 |  |  | 
3 | Cn1c(=O)nc2n(c1=O)[C@@H]1O[C@H](CO)[C@@H](O)[C@@H]1O2 | 100% | 90% | 90% | 92% |  | 88% | 4227 | Non-toxic | Non-toxic | 4853 | 7107 |  | 5.4 days |  | 
4 | CN1CN([C@H]2C[C@H](O)[C@@H](CO)O2)C(=O)NC1=O | 90% | 90% |  | 73% |  | 88% |  |  |  |  |  | 7.2 |  | 10 | 18 days
5 | CC(=O)OC[C@H]1O[C@@H](n2c(=O)[nH]c(=O)n(C)c2=O)[C@@H](OC(C)=O)[C@@H]1OC(C)=O | 96% | 90% |  | 88% | inactive | 96% | 4907 |  |  | 4307 | 10040 | 10.5 |  |  | 
